Results on 21 compounds are retold here after ChEMBL document CHEMBL1139655, “Antimicrobial beta-peptoids by a block synthesis approach” (2006).

In brackets after ≈: the same amount, converted by molar mass.

The test system of this assay is Escherichia coli. Briefly: Antimicrobial activity against Escherichia coli ATCC 25922. It counts as functional. The method, boiled down:
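Broth microdilution in trypticase soy broth; 2-fold serial dilutions giving final 512 to 1 µg/mL. Inoculum E. coli ATCC 25922 in TSB, final […] as printed. Incubated 37 °C for 24 h in plate reader, OD600 read every 20 min. MIC taken as lowest concentration preventing growth at 24 h.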
As usually defined, the MIC is the smallest concentration in the dilution series that meets the test's criterion for growth inhibition. Higher therefore signals a less susceptible organism. `CC(=O)NCCC(=O)N(CCC(=O)N(CCCCN)CCC(=O)NCCC(=O)N(CCC(=O)N(CCCCN)CCC(=O)N[C@@H](CCCCN)C(N)=O)CC(C)C)CC(C)C` registered an MIC above 512 µg/mL.

`CC(=O)N(CCC(=O)N(CCN)CCC(=O)N(CCN)CCC(=O)N(CCC(=O)N(CCN)CCC(=O)N(CCN)CCC(=O)N[C@@H](CCCCN)C(N)=O)CC(C)C)CC(C)C` showed a minimum inhibitory concentration (MIC) above 512 µg/mL.

As to `CC(=O)N(CCC(=O)N(CCCN(C)C)CCC(=O)N(CCC(=O)N(CCC(=O)N(CCCN(C)C)CCC(=O)N(CCC(=O)N(CCC(=O)N(CCCN(C)C)CCC(=O)N(CCC(=O)N[C@@H](CCCCN)C(N)=O)CC(C)C)Cc1ccccc1)CC(C)C)Cc1ccccc1)CC(C)C)Cc1ccccc1`, inhibition of growth (MIC) required 128 µg/mL (≈ 84.1 µM).

The compound `CC(=O)N(CCC(=O)N(CCCN(C)C)CCC(=O)N(CCC(=O)N(CCC(=O)N(CCCN(C)C)CCC(=O)N(CCC(=O)N(CCC(=O)N(CCCN(C)C)CCC(=O)N(CCC(=O)N(CCC(=O)N(CCCN(C)C)CCC(=O)N(CCC(=O)N(CCC(=O)N(CCCN(C)C)CCC(=O)N(CCC(=O)N(CCC(=O)N(CCCN(C)C)CCC(=O)N(CCC(=O)N[C@@H](CCCCN)C(N)=O)CC(C)C)Cc1ccccc1)CC(C)C)Cc1ccccc1)CC(C)C)Cc1ccccc1)CC(C)C)Cc1ccccc1)CC(C)C)Cc1ccccc1)CC(C)C)Cc1ccccc1` showed an MIC of 128 µg/mL (≈ 44.8 µM).

On to `CC(=O)NCCC(=O)N(CCC(=O)N(CCN)CCC(=O)NCCC(=O)N(CCC(=O)N(CCN)CCC(=O)NCCC(=O)N(CCC(=O)N(CCN)CCC(=O)NCCC(=O)N(CCC(=O)N(CCN)CCC(=O)NCCC(=O)N(CCC(=O)N(CCN)CCC(=O)NCCC(=O)N(CCC(=O)N(CCN)CCC(=O)NCCC(=O)N(CCC(=O)N(CCN)CCC(=O)N[C@@H](CCCCN)C(N)=O)CC(C)C)CC(C)C)CC(C)C)CC(C)C)CC(C)C)CC(C)C)CC(C)C`, for which the MIC is 128 µg/mL (≈ 53.9 µM).

For `CC(=O)N(CCC(=O)N(CCC(=O)N(CCN)CCC(=O)N(CCC(=O)N(CCC(=O)N(CCN)CCC(=O)N(CCC(=O)N(CCC(=O)N(CCN)CCC(=O)N(CCC(=O)N(CCC(=O)N(CCN)CCC(=O)N[C@@H](CCCCN)C(N)=O)CC(C)C)CC(C)C)CC(C)C)CC(C)C)CC(C)C)CC(C)C)CC(C)C)CC(C)C`, inhibition of growth (MIC) required 256 µg/mL (≈ 154 µM).

`CC(=O)NCCC(=O)N(CCC(=O)N(CCCN(C)C)CCC(=O)NCCC(=O)N(CCC(=O)N(CCCN(C)C)CCC(=O)NCCC(=O)N(CCC(=O)N(CCCN(C)C)CCC(=O)NCCC(=O)N(CCC(=O)N(CCCN(C)C)CCC(=O)NCCC(=O)N(CCC(=O)N(CCCN(C)C)CCC(=O)NCCC(=O)N(CCC(=O)N(CCCN(C)C)CCC(=O)NCCC(=O)N(CCC(=O)N(CCCN(C)C)CCC(=O)NCCC(=O)N(CCC(=O)N(CCCN(C)C)CCC(=O)N[C@@H](CCCCN)C(N)=O)CC(C)C)CC(C)C)CC(C)C)CC(C)C)CC(C)C)CC(C)C)CC(C)C)CC(C)C`: the MIC was above 512 µg/mL.

For the compound `CC(=O)N(CCC(=O)N(CCCN(C)C)CCC(=O)N(CCC(=O)N(CCC(=O)N(CCCN(C)C)CCC(=O)N(CCC(=O)N(CCC(=O)N(CCCN(C)C)CCC(=O)N(CCC(=O)N(CCC(=O)N(CCCN(C)C)CCC(=O)N(CCC(=O)N(CCC(=O)N(CCCN(C)C)CCC(=O)N(CCC(=O)N[C@@H](CCCCN)C(N)=O)CC(C)C)Cc1ccccc1)CC(C)C)Cc1ccccc1)CC(C)C)Cc1ccccc1)CC(C)C)Cc1ccccc1)CC(C)C)Cc1ccccc1`, inhibition of growth (MIC) required 128 µg/mL (≈ 53.1 µM).

Take `CC(=O)N(CCC(=O)N(CCC(=O)N(CCN)CCC(=O)N(CCC(=O)N(CCC(=O)N(CCN)CCC(=O)N(CCC(=O)N(CCC(=O)N(CCN)CCC(=O)N(CCC(=O)N(CCC(=O)N(CCN)CCC(=O)N(CCC(=O)N(CCC(=O)N(CCN)CCC(=O)N[C@@H](CCCCN)C(N)=O)CC(C)C)CC(C)C)CC(C)C)CC(C)C)CC(C)C)CC(C)C)CC(C)C)CC(C)C)CC(C)C)CC(C)C`: the MIC was found to be 256 µg/mL (≈ 126 µM).

For `CC(=O)N(CCC(=O)N(CCC(=O)N(CCCN(C)C)CCC(=O)N(CCC(=O)N(CCC(=O)N(CCCN(C)C)CCC(=O)N(CCC(=O)N(CCC(=O)N(CCCN(C)C)CCC(=O)N[C@@H](CCCCN)C(N)=O)CC(C)C)Cc1ccccc1)CC(C)C)Cc1ccccc1)CC(C)C)Cc1ccccc1`, the MIC stood at 512 µg/mL (≈ 337 µM).

The compound `CC(=O)NCCC(=O)N(CCC(=O)N(CCN)CCC(=O)NCCC(=O)N(CCC(=O)N(CCN)CCC(=O)NCCC(=O)N(CCC(=O)N(CCN)CCC(=O)NCCC(=O)N(CCC(=O)N(CCN)CCC(=O)NCCC(=O)N(CCC(=O)N(CCN)CCC(=O)N[C@@H](CCCCN)C(N)=O)CC(C)C)CC(C)C)CC(C)C)CC(C)C)CC(C)C` showed an MIC of 256 µg/mL (≈ 146 µM).

Compound `CC(=O)N(CCC(=O)N(CCC(=O)N(CCCCN)CCC(=O)N[C@@H](CCCCN)C(N)=O)CC(C)C)CC(C)C` had an MIC above 512 µg/mL.

As to `CC(=O)N(CCC(=O)N(CCC(=O)N(CCCCN)CCC(=O)N(CCC(=O)N(CCC(=O)N(CCCCN)CCC(=O)N[C@@H](CCCCN)C(N)=O)CC(C)C)CC(C)C)CC(C)C)CC(C)C`, the MIC was above 512 µg/mL.

`CC(=O)N(CCC(=O)N(CCC(=O)N(CCCCN)CCC(=O)N(CCC(=O)N(CCC(=O)N(CCCCN)CCC(=O)N(CCC(=O)N(CCC(=O)N(CCCCN)CCC(=O)N[C@@H](CCCCN)C(N)=O)CC(C)C)CC(C)C)CC(C)C)CC(C)C)CC(C)C)CC(C)C`: the MIC was above 512 µg/mL.

As for `CC(=O)N(CCC(=O)N(CCC(=O)N(CCN)CCC(=O)N(CCC(=O)N(CCC(=O)N(CCN)CCC(=O)N(CCC(=O)N(CCC(=O)N(CCN)CCC(=O)N[C@@H](CCCCN)C(N)=O)CC(C)C)CC(C)C)CC(C)C)CC(C)C)CC(C)C)CC(C)C`, the MIC is above 512 µg/mL.

`CC(=O)NCCC(=O)N(CCC(=O)N(CCCCN)CCC(=O)NCCC(=O)N(CCC(=O)N(CCCCN)CCC(=O)NCCC(=O)N(CCC(=O)N(CCCCN)CCC(=O)N[C@@H](CCCCN)C(N)=O)CC(C)C)CC(C)C)CC(C)C` showed an MIC of 512 µg/mL (≈ 424 µM).

In turn, `CC(=O)N(CCC(=O)N(CCC(=O)N(CCCN(C)C)CCC(=O)N(CCC(=O)N(CCC(=O)N(CCCN(C)C)CCC(=O)N(CCC(=O)N(CCC(=O)N(CCCN(C)C)CCC(=O)N(CCC(=O)N(CCC(=O)N(CCCN(C)C)CCC(=O)N[C@@H](CCCCN)C(N)=O)CC(C)C)Cc1ccccc1)CC(C)C)Cc1ccccc1)CC(C)C)Cc1ccccc1)CC(C)C)Cc1ccccc1` registered an MIC of 128 µg/mL (≈ 65.1 µM).

With `CC(=O)N(CCC(=O)N(CCC(=O)N(CCCN(C)C)CCC(=O)N(CCC(=O)N(CCC(=O)N(CCCN(C)C)CCC(=O)N(CCC(=O)N(CCC(=O)N(CCCN(C)C)CCC(=O)N(CCC(=O)N(CCC(=O)N(CCCN(C)C)CCC(=O)N(CCC(=O)N(CCC(=O)N(CCCN(C)C)CCC(=O)N[C@@H](CCCCN)C(N)=O)CC(C)C)Cc1ccccc1)CC(C)C)Cc1ccccc1)CC(C)C)Cc1ccccc1)CC(C)C)Cc1ccccc1)CC(C)C)Cc1ccccc1`, the MIC is 128 µg/mL (≈ 53.1 µM).

The compound `CC(=O)NCCC(=O)N(CCC(=O)N(CCCN(C)C)CCC(=O)NCCC(=O)N(CCC(=O)N(CCCN(C)C)CCC(=O)NCCC(=O)N(CCC(=O)N(CCCN(C)C)CCC(=O)NCCC(=O)N(CCC(=O)N(CCCN(C)C)CCC(=O)NCCC(=O)N(CCC(=O)N(CCCN(C)C)CCC(=O)N[C@@H](CCCCN)C(N)=O)CC(C)C)CC(C)C)CC(C)C)CC(C)C)CC(C)C` gave an MIC above 512 µg/mL.

As for `CC(=O)NCCC(=O)N(CCC(=O)N(CCN)CCC(=O)NCCC(=O)N(CCC(=O)N(CCN)CCC(=O)NCCC(=O)N(CCC(=O)N(CCN)CCC(=O)NCCC(=O)N(CCC(=O)N(CCN)CCC(=O)NCCC(=O)N(CCC(=O)N(CCN)CCC(=O)NCCC(=O)N(CCC(=O)N(CCN)CCC(=O)NCCC(=O)N(CCC(=O)N(CCN)CCC(=O)NCCC(=O)N(CCC(=O)N(CCN)CCC(=O)N[C@@H](CCCCN)C(N)=O)CC(C)C)CC(C)C)CC(C)C)CC(C)C)CC(C)C)CC(C)C)CC(C)C)CC(C)C`, the MIC is 256 µg/mL (≈ 95.3 µM).

For `CC(=O)NCCC(=O)N(CCC(=O)N(CCCN(C)C)CCC(=O)NCCC(=O)N(CCC(=O)N(CCCN(C)C)CCC(=O)NCCC(=O)N(CCC(=O)N(CCCN(C)C)CCC(=O)NCCC(=O)N(CCC(=O)N(CCCN(C)C)CCC(=O)NCCC(=O)N(CCC(=O)N(CCCN(C)C)CCC(=O)NCCC(=O)N(CCC(=O)N(CCCN(C)C)CCC(=O)NCCC(=O)N(CCC(=O)N(CCCN(C)C)CCC(=O)N[C@@H](CCCCN)C(N)=O)CC(C)C)CC(C)C)CC(C)C)CC(C)C)CC(C)C)CC(C)C)CC(C)C`, the MIC is above 512 µg/mL.
